Reference: ChEMBL document CHEMBL1124774, “Synthesis and biological activity of some derivatives of rifamycin P” (1990)
Converted amounts (≈) assume the structure as drawn.

Tests used:
Format in all cases: functional
Escherichia coli = test: In vitro antibacterial activity of compound against Escherichia coli SKF 12140
Klebsiella pneumoniae = test: In vitro antibacterial activity of compound against Klebsiella pneumoniae ISM
Haemophilus influenzae = test: In vitro antibacterial activity of compound against Haemophilus influenzae ATCC 19418
[1] = tested on: Mycobacterium tuberculosis; test: In vitro antibacterial activity of compound against Mycobacterium tuberculosis H37Rv ATCC 9660
[2] = tested on: Staphylococcus epidermidis; test: In vitro antibacterial activity of compound against Staphylococcus epidermidis ATCC 12228
How it was run: (§1)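 Twofold microdilution MIC in Iso-Sensitest broth over 128-0.0001 µg/mL. Inoculum was 10^4 cfu/mL, with incubation at 37 °C for 18-24 h.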

Streptococcus pneumoniae = test: In vitro antibacterial activity of compound against Streptococcus pneumoniae UC 41
How it was run: (§2)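 Streptococcal MICs were run by twofold microdilution in Todd-Hewitt broth over 128-0.0001 µg/mL. Inoculum was 10^4 cfu/mL, with incubation at 37 °C for 18-24 h.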

Streptococcus pyogenes = test: In vitro antibacterial activity of compound against Streptococcus pyogenes C 203 SKF 13400; how it was run: as §2
Pseudomonas aeruginosa = test: In vitro antibacterial activity of compound against Pseudomonas aeruginosa ATCC 10145; how it was run: as §1
Neisseria gonorrhoeae = test: In vitro antibacterial activity of compound against Neisseria gonorrhoeae ISM 68/126
Proteus vulgaris = test: In vitro antibacterial activity of compound against Proteus vulgaris X19H ATCC 881
Staphylococcus aureus = test: In vitro antibacterial activity of compound against Staphylococcus aureus Tour L 165; how it was run: as §1
Enterococcus faecalis = test: In vitro antibacterial activity of compound against Streptococcus faecalis ATCC 7080.; how it was run: as §1

SMILES | MIC (Escherichia coli) | MIC (Klebsiella pneumoniae) | MIC (Haemophilus influenzae) | MIC [1] | MIC [2] | MIC (Streptococcus pneumoniae) | MIC (Streptococcus pyogenes) | MIC (Pseudomonas aeruginosa) | MIC (Neisseria gonorrhoeae) | MIC (Proteus vulgaris) | MIC (Staphylococcus aureus) | MIC (Enterococcus faecalis)
COC1/C=C/OC2(C)Oc3c(C)c(O)c4c(O)c(c5sc(N6CCN(c7ccccc7)CC6)nc5c4c3C2=O)NC(=O)/C(C)=C\C=C\C(C)C(O)C(C)C(O)C(C)C(OC(C)=O)C1C (stereo not given) | 4 µg/mL (≈ 4.45 µM) | > 128 µg/mL | 0.125 µg/mL (≈ 0.139 µM) | 1 µg/mL (≈ 1.11 µM) | 0.032 µg/mL (≈ 0.0356 µM) | 0.004 µg/mL (≈ 0.00445 µM) | 0.032 µg/mL (≈ 0.0356 µM) | 8 µg/mL (≈ 8.9 µM) | 0.125 µg/mL (≈ 0.139 µM) | 16 µg/mL (≈ 17.8 µM) | 0.008 µg/mL (≈ 0.0089 µM) | 1 µg/mL (≈ 1.11 µM)
COC1/C=C/OC2(C)Oc3c(C)c(O)c4c(O)c(c5sc(N6CCNCC6)nc5c4c3C2=O)NC(=O)/C(C)=C\C=C\C(C)C(O)C(C)C(O)C(C)C(OC(C)=O)C1C (stereo not given) | 8 µg/mL (≈ 9.72 µM) | 16 µg/mL (≈ 19.4 µM) | 0.25 µg/mL (≈ 0.304 µM) |  | 0.063 µg/mL (≈ 0.0766 µM) | 0.063 µg/mL (≈ 0.0766 µM) | 0.125 µg/mL (≈ 0.152 µM) | 8 µg/mL (≈ 9.72 µM) | 0.125 µg/mL (≈ 0.152 µM) | 8 µg/mL (≈ 9.72 µM) | 0.125 µg/mL (≈ 0.152 µM) | 2 µg/mL (≈ 2.43 µM)
COC1/C=C/OC2(C)Oc3c(C)c(O)c4c(O)c(c5sc(N6CCN(Cc7ccccc7)CC6)nc5c4c3C2=O)NC(=O)/C(C)=C\C=C\C(C)C(O)C(C)C(O)C(C)C(OC(C)=O)C1C (stereo not given) | 32 µg/mL (≈ 35 µM) | 64 µg/mL (≈ 70.1 µM) | 0.125 µg/mL (≈ 0.137 µM) | 0.125 µg/mL (≈ 0.137 µM) | 0.063 µg/mL (≈ 0.069 µM) | 0.063 µg/mL (≈ 0.069 µM) | 0.063 µg/mL (≈ 0.069 µM) | 16 µg/mL (≈ 17.5 µM) | 0.125 µg/mL (≈ 0.137 µM) | 32 µg/mL (≈ 35 µM) | 0.008 µg/mL (≈ 0.00876 µM) | 1 µg/mL (≈ 1.1 µM)
COC1/C=C/OC2(C)Oc3c(C)c(O)c4c(O)c(c5sc(N6CCN(C(=O)OCc7ccccc7)CC6)nc5c4c3C2=O)NC(=O)/C(C)=C\C=C\C(C)C(O)C(C)C(O)C(C)C(OC(C)=O)C1C (stereo not given) | > 128 µg/mL | > 128 µg/mL | 0.125 µg/mL (≈ 0.131 µM) | 0.5 µg/mL (≈ 0.522 µM) | 0.032 µg/mL (≈ 0.0334 µM) | 0.063 µg/mL (≈ 0.0658 µM) | 0.125 µg/mL (≈ 0.131 µM) | 32 µg/mL (≈ 33.4 µM) | 0.125 µg/mL (≈ 0.131 µM) | 64 µg/mL (≈ 66.9 µM) | 0.063 µg/mL (≈ 0.0658 µM) | 2 µg/mL (≈ 2.09 µM)
CCOC(=O)N1CCN(c2nc3c(s2)c2c(O)c4c(O)c(C)c5c(c43)C(=O)C(C)(O/C=C/C(OC)C(C)C(OC(C)=O)C(C)C(O)C(C)C(O)C(C)/C=C/C=C(/C)C(=O)N2)O5)CC1 (stereo not given) | 16 µg/mL (≈ 17.9 µM) | 32 µg/mL (≈ 35.8 µM) | 0.125 µg/mL (≈ 0.14 µM) | 2 µg/mL (≈ 2.23 µM) | 0.063 µg/mL (≈ 0.0704 µM) | 0.063 µg/mL (≈ 0.0704 µM) | 0.063 µg/mL (≈ 0.0704 µM) | 32 µg/mL (≈ 35.8 µM) | 0.125 µg/mL (≈ 0.14 µM) | 16 µg/mL (≈ 17.9 µM) | 0.063 µg/mL (≈ 0.0704 µM) | 4 µg/mL (≈ 4.47 µM)
COC1/C=C/OC2(C)Oc3c(C)c(O)c4c(O)c(c5scnc5c4c3C2=O)NC(=O)/C(C)=C\C=C\C(C)C(O)C(C)C(O)C(C)C(O)C1C (stereo not given) | 16 µg/mL (≈ 23 µM) | 16 µg/mL (≈ 23 µM) | 0.125 µg/mL (≈ 0.179 µM) | 0.5 µg/mL (≈ 0.718 µM) | 0.008 µg/mL (≈ 0.0115 µM) | 0.125 µg/mL (≈ 0.179 µM) | 0.125 µg/mL (≈ 0.179 µM) | 8 µg/mL (≈ 11.5 µM) | 0.125 µg/mL (≈ 0.179 µM) | 4 µg/mL (≈ 5.74 µM) | 0.032 µg/mL (≈ 0.0459 µM) | 4 µg/mL (≈ 5.74 µM)
COC1/C=C/OC2(C)Oc3c(C)c(O)c4c(O)c(c5sc(N6CCCC6)nc5c4c3C2=O)NC(=O)/C(C)=C\C=C\C(C)C(O)C(C)C(O)C(C)C(OC(C)=O)C1C (stereo not given) | 16 µg/mL (≈ 19.8 µM) | 32 µg/mL (≈ 39.6 µM) | 0.125 µg/mL (≈ 0.155 µM) | 2 µg/mL (≈ 2.48 µM) | 0.063 µg/mL (≈ 0.078 µM) | 0.032 µg/mL (≈ 0.0396 µM) | 0.008 µg/mL (≈ 0.0099 µM) | 8 µg/mL (≈ 9.9 µM) | 0.5 µg/mL (≈ 0.619 µM) | 16 µg/mL (≈ 19.8 µM) | 0.004 µg/mL (≈ 0.00495 µM) | 2 µg/mL (≈ 2.48 µM)
COc1ccc(N2CCN(c3nc4c(s3)c3c(O)c5c(O)c(C)c6c(c54)C(=O)C(C)(O/C=C/C(OC)C(C)C(OC(C)=O)C(C)C(O)C(C)C(O)C(C)/C=C/C=C(/C)C(=O)N3)O6)CC2)cc1 (stereo not given) | 8 µg/mL (≈ 8.61 µM) | > 128 µg/mL | 0.125 µg/mL (≈ 0.135 µM) | 0.25 µg/mL (≈ 0.269 µM) | 0.063 µg/mL (≈ 0.0678 µM) | 0.063 µg/mL (≈ 0.0678 µM) | 0.125 µg/mL (≈ 0.135 µM) | 128 µg/mL (≈ 138 µM) | 0.125 µg/mL (≈ 0.135 µM) | 64 µg/mL (≈ 68.9 µM) | 0.063 µg/mL (≈ 0.0678 µM) | 4 µg/mL (≈ 4.31 µM)
